Data set [1] is described as follows: Resistance index, ratio of GI50 for antiproliferation activity against human A549/Taxol cells to GI50 for antiproliferation activity against human A549 cells assessed as cell growth inhibition measured after 72 hrs by MTT assay.
A short description of data set [2]: Cytotoxicity against human L02 cells assessed as assessed as cell growth inhibition measured after 72 hrs by MTT assay. It counts as cell-based. The procedure, abridged:
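LO2 normal liver cells cultured in RPMI-1640/10% FBS at 37 °C, 5% CO2 and seeded at 4−7 × 10³ cells/well. Graded concentrations applied for 72 h, then MTT readout at 570 nm. GI50 is the concentration giving 50% growth inhibition, mean ± SD of at least three independent experiments.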
(In general: Tetrazolium assays rely on reduction of a dye to a coloured formazan, in cell work by metabolically active cells.)

The nature of data set [3]: Selectivity index, ratio of GI50 for cytotoxicity against human L02 cells to GI50 for antiproliferation activity against human HepG2 cells assessed as cell growth inhibition measured after 72 hrs by MTT assay. In kind it is toxicity, cell-based. Particulars: L02 cells and HepG2 cells, read-out: RatioGI50. The procedure, abridged: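 MTT assay: cells seeded 4–7 × 10³/well, adhered overnight, exposed to a concentration series for 72 h. MTT (2.5 mg/mL stock) added for 4 h, crystals dissolved in DMSO, absorbance read at 570 nm. GI50 is mean ± SD of ≥3 independent experiments. Selectivity = GI50 on normal LO2 / GI50 on HepG2. Resistance fold = GI50 on resistant cells / GI50 on sensitive cells.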

Data set [4] is described as follows: Antiproliferation activity against human A549/Taxol cells assessed as cell growth inhibition measured after 72 hrs by MTT assay. It counts as functional. The procedure, abridged:
(§1)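 Cells grown in RPMI-1640 with 10% FBS at 37 °C, 5% CO2, seeded at 4−7 × 10³ cells/well and left to adhere overnight. Exposed to a range of concentrations for 72 h, then MTT (2.5 mg/mL stock) added for 4 h. Formazan dissolved in DMSO and absorbance read at 570 nm. GI50 taken as the concentration giving 50% growth inhibition, reported as mean ± SD of at least three independent experiments.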

Data set [5] concerns the target Tubulin beta (Homo sapiens) (UniProt P68371+Q9H4B7+Q13509+P04350+Q3ZCM7+P07437+Q13885+Q9BVA1+Q9BUF5+A6NNZ2). Briefly: Inhibition of N,N'-Ethylenebis(iodoacetamide) binding to beta-tubulin in human HepG2 cells assessed as reduction in EBI/beta-tubulin adduct formation at 5 uM preincubated for 2 hrs followed by EBI addition and measured after 1.5 hrs by Western blot analysis. It counts as cell-based. The conditions noted are these: time 3.5 hrs. The procedure, abridged: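 HepG2 seeded 5 × 10⁵ cells/well, adhered overnight. Lysate protein (20 μg) run on 10% polyacrylamide gel on ice and transferred to PVDF. Probed with anti-β-tubulin 16 h at 4 °C, then HRP secondary. Chemiluminescence detection.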
(In general: A western blot detects proteins with antibodies after separation by electrophoresis.)

Data set [6] has as its system HepG2. Nature of the data set: Induction of apoptosis in human HepG2 cells assessed as PARP cleavage at 20 nM incubated for 24 hrs by western blot analysis. It counts as functional, cell-based. Put shortly:
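Lysates (20 μg protein) run on 10% polyacrylamide gel, transferred to PVDF, blocked in 5% nonfat milk, probed overnight at 4 °C for cleaved PARP. HRP secondary, ECL detection, densitometry; one-way ANOVA with Dunnett's test vs control.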

A further data set relates to A549. Briefly: Antiproliferation activity against human A549 cells assessed as cell growth inhibition measured after 72 hrs by MTT assay. In kind it is functional. The procedure, abridged:
as §1

Data set [7] deals with HepG2. Briefly: Antiproliferation activity against human HepG2 cells assessed as cell growth inhibition measured after 72 hrs by MTT assay. In kind it is functional. The procedure, abridged: as §1
The subject of the next data set is HCT-116. Nature of the data set: Antiproliferation activity against human HCT116 cells assessed as cell growth inhibition measured after 72 hrs by MTT assay. It counts as functional. The procedure, abridged:
as §1

Data set [8] can be described thus: Inhibition of porcine brain tubulin polymerization measured every 60 sec for 60 mins in presence of GTP by fluorescence assay. Set-up: species or system Sus scrofa. The procedure, abridged:
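Fluorescence kit assay using 2 mg/mL porcine brain tubulin with 2 mM MgCl₂, 0.5 mM EGTA, 1 mM GTP and 15% glycerol. Compound at various concentrations preincubated 1 min at 37 °C before adding the tubulin mix. Read at ex 355/em 460 nm every 60 s for 60 min. IC50 is the concentration giving 50% inhibition at 60 min; mean ± SD of ≥3 independent experiments.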

For data set [9], the system named is HepG2. Briefly: Inhibition of cell migration in human HepG2 cells at 10 nM measured after 24 hrs by inverted light microscopy method based wound healing assay relative to control. It counts as functional. The procedure, abridged:
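Confluent HepG2 monolayer (seeded 3 × 10⁵ cells/well) scratched with a pipette tip and washed with PBS. Incubated in serum-free DMEM with compound at 2.5, 5 or 10 nM for 24 h; CA-4 run in parallel, DMSO as vehicle. Wound imaged at 0 and 24 h by inverted microscope and compared with control.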

Data set [10] in a line: Lipophilicity, log P of the compound in DMSO and n-octanol at pH 7.4 incubated for 10 hrs under stirred condition by HPLC analysis. It counts as physicochemical. The conditions noted are these: n-octanol / aqueous phase pH 7.4, pH 7.4. Put shortly: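 Partition between n-octanol and water: mixture stirred at room temperature for 10 h, then left at 4 °C overnight. Each phase analysed separately by HPLC on a C18 column. Log P taken from the ratio of peak areas in n-octanol and water.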

A short description of data set [11]: Aqueous solubility of compound in DMSO at pH 7.4 by HPLC analysis. In kind it is physicochemical. Particulars: aqueous medium. Put shortly:
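Solubility measured at pH 7.4. DMSO stock (10 mg/mL) diluted in methanol to five levels to build an HPLC peak-area standard curve. Compound added to 1 mL buffer to make a saturated solution, and the peak area of that solution analysed by HPLC on a C18 column. Solubility calculated from the standard curve.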

Data set [12] concerns HepG2. Nature of the data set: Antitumor activity against human HepG2 cells xenografted in Balb/c mouse assessed as reduction in tumor volume administered orally as 0.5% MC suspension for 21 days relative to control. The conditions noted are these: time 21 day. The arrangement: scale not given: the % may be the effect or the level left. It counts as functional.

pIC50: −log10 of the molar value. The source made the active and inactive calls. No cut-off for these calls is given here.

Broadly, the GI50 is the concentration at which growth is held to half of that of the control. `CC(=O)O[C@H]1C(=O)[C@@]2(C)[C@H]([C@H](OC(=O)c3ccccc3)[C@]3(O)C[C@H](OC(=O)[C@H](O)[C@@H](NC(=O)c4ccccc4)c4ccccc4)C(C)=C1C3(C)C)[C@]1(OC(C)=O)CO[C@@H]1C[C@@H]2O` [PACLITAXEL]: the RatioGI50 in [1] amounted to 246. Further, in data set [2], the GI50 at 72 h came to 30.8 nM. Besides, in data set [3], the selectivity ratio at 72 h worked out at 12. In data set [4], the 50% growth inhibitory concentration (GI50) was 935 nM.
One may read the inhibition as the relative decrease from the control value, in per cent. `CC[C@]1(O)C[C@H]2CN(CCc3c([nH]c4ccccc34)[C@@](C(=O)OC)(c3cc4c(cc3OC)N(C=O)[C@H]3[C@@](O)(C(=O)OC)[C@H](OC(C)=O)[C@]5(CC)C=CCN6CC[C@]43[C@@H]65)C2)C1`: the inhibition result in data set [5] was “inactive”.
For the molecule `COc1cc2c(c(OC)c1OC)-c1ccc(OC)c(=O)cc1[C@@H](NC(C)=O)CC2`, in the data set with HepG2 [6], the outcome was Active.
For orientation: pIC50 means the negative decadic logarithm of the IC50, by convention in mol/L. Regarding `COc1ccc(/C=C\c2cc(OC)c(OC)c(OC)c2)cc1O` [COMBRETASTATIN A4], the GI50 was 4.8 nM in the data set on A549, 6.1 nM in the data set with HepG2 [7], 2.4 nM with HCT-116 and 20.4 nM in [4]. Moreover, the RatioGI50 in data set [1] came to 4. Also, the pIC50 in data set [8] was 5.64. Further, in data set [2], the GI50 at 72 h amounted to 333 nM. The selectivity ratio at 72 h in [3] was found to be 55. Besides, the inhibition at 0.01 µM in the data set with HepG2 [9] worked out at 47%.
Usually logD stands for the decadic logarithm of the distribution of all forms, ionised or not, between an organic phase and buffer at a given pH. By solubility is commonly meant the concentration that dissolves in the medium under given conditions. Take `CCOc1cccc(Nc2nn(C)c3c2Cc2cc(OCC)c(OCC(N)=O)cc2-3)c1`: the GI50 in the data set on A549 came out at 23.2 nM; in the data set with HepG2 [7], 8.6 nM; in the data set on HCT-116, 39.6 nM. In data set [10], this molecule gave a logD at 10 h of 3.18. The molecule also returned a solubility in data set [11] of less than 5 µg/mL. In addition, in the data set with HepG2 [12], the Activity turned out to be 50%. The pIC50 in [8] was 5.39.

(Values after ChEMBL document CHEMBL4699650, “SAR Investigation and Discovery of Water-Soluble 1-Methyl-1,4-dihydroindeno[1,2-c]pyrazoles as Potent Tubulin Polymerization Inhibitors” (J Med Chem, 2020).)
